Measured values published in ChEMBL document CHEMBL1147439, “Synthesis and SAR evaluation of 1,2,4-triazoles as A(2A) receptor antagonists” (Bioorg Med Chem Lett, 2004).

What was measured:
[1] = pKa value was determined; type: physicochemical
Adenosine receptor A2a [2] = target: T1, Adenosine receptor A2a (Homo sapiens, UniProt P29274); assay: Binding affinity towards human recombinant adenosine A2A receptor by displacement of [3H]SCH-58261 radioligand.
Adenosine receptor A2a [3] = target: T1, Adenosine receptor A2a; assay: Binding affinity for human adenosine A2A receptor by displacement of [3H]SCH-58,261; inactive
Adenosine receptor A1 = target: T2, Adenosine receptor A1 (Homo sapiens, UniProt P30542); assay: Binding affinity for human adenosine A1 receptor by displacement of [3H]DPCPX
T2 sequence (P30542 whole entry): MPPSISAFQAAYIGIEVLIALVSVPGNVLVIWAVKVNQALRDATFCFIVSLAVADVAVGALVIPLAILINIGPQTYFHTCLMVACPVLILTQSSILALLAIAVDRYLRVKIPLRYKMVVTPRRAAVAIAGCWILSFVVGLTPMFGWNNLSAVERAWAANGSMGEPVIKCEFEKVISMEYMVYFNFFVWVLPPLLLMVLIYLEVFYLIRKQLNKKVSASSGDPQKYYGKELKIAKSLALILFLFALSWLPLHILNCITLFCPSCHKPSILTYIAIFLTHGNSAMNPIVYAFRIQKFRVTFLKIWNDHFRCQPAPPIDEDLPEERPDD
In short: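 Membranes from cells expressing recombinant human A1 receptor, pre-mixed with adenosine deaminase and SPA beads. Labelled with [3H]DPCPX (0.6 nM final) against 10 concentrations of competitor or buffer. Buffer: Tris-HCl 50 mM pH 7.4, NaCl 120 mM, KCl 5 mM, CaCl2 2 mM, MgCl2 10 mM. Xanthine amine congener defined non-specific binding. Incubated 60 min at room temperature, centrifuged, scintillation counted. Duplicates, at least two experiments; Ki given as mean.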

[4] = Medium permeability in parallel artificial membrane permeation assay; high; type: functional
Adenosine receptor A2a [5] = target: Adenosine receptor A2a (Rattus norvegicus, UniProt P30543); assay: Binding affinity for rat adenosine A2A receptor by displacement of [3H]SCH-58261
[6] = Medium permeability in parallel artificial membrane permeation assay; medium; type: functional

Sequence of Adenosine receptor A2a (Rattus norvegicus, UniProt P30543) (P30543 whole entry): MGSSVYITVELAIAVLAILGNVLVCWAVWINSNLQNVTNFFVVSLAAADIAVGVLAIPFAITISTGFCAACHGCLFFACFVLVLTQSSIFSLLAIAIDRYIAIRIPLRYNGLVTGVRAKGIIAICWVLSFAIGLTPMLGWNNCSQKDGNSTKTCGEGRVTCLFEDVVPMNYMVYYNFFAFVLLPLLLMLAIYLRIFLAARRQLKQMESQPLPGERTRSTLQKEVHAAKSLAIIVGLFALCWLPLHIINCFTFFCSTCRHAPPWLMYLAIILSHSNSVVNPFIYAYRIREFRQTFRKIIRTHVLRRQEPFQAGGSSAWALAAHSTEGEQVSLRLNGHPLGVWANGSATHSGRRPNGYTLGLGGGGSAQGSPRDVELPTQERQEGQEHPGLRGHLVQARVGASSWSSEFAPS
T1 sequence (P29274 whole entry): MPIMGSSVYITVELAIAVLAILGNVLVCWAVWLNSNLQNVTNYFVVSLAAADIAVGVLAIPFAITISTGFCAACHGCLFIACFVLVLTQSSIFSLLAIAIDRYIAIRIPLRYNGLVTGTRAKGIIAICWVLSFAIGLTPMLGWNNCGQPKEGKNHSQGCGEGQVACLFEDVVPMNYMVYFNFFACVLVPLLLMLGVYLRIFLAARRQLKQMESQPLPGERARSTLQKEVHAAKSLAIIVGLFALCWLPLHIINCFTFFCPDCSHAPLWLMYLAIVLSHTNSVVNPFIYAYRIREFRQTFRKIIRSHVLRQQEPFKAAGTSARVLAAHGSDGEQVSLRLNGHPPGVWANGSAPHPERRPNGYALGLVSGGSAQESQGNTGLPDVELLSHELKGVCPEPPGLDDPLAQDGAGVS

Row | Compound | Ki (Adenosine receptor A2a [2]) [µM] | further results
1 | COc1ccc(O)c(/C=N/NS(=O)(=O)Cc2ccccc2)c1 | – | pKa [1]: 6.5
2 | COc1cccc(/C=N/N=C(\S)Cc2ccccc2)c1O | 4.7 | –
3 | Clc1ccc(Cc2nnc(C3CCCNC3)[nH]2)cc1Cl (configuration not stated) | > 5.2 | –
4 | COc1cccc(-c2n[nH]c(Cc3ccccc3Br)n2)c1 | 0.02 | –
5 | COc1cccc(-c2nnc(CN3CCCCC3)[nH]2)c1 | > 5.2 | –
6 | S/C(Cc1ccccc1)=N\N=C\c1cccnc1 | 0.005 | –
7 | O=[N+]([O-])c1ccc(O)c(/C=N/N=C(\S)Cc2ccccc2)c1 | 0.01 | –
8 | COc1ccc(/C=N/N=C(\S)Cc2ccccc2)c(O)c1 | 0.1 | –
9 | Clc1ccc(Cc2nnc(-c3cnccn3)[nH]2)cc1Cl | 0.06 | –
10 | Cc1ccc(O)c(C2=NN(C(=S)Cc3ccccc3)CC2)c1 | – | Ki (Adenosine receptor A2a [3]): > 5.2 µM
11 | COc1cccc(-c2nc(Cc3ccc(C)c(C)c3)n[nH]2)c1 | 0.02 | Ki (Adenosine receptor A1): 1.7 µM; Activity [4]: 0.9 10e-6·s cm-1; Ki (Adenosine receptor A2a [5]): 0.09 µM
12 | COc1cccc(-c2nnc(Cc3ccc(Cl)c(Cl)c3)[nH]2)c1OC | 0.09 | –
13 | COc1cccc(-c2n[nH]c(Cc3cccc([N+](=O)[O-])c3)n2)c1 | 0.08 | –
14 | Oc1ccc(OC(F)(F)F)cc1/C=N/N=C(\S)Cc1ccccc1 | 1.4 | –
15 | S/C(Cc1ccccc1)=N\N=C\c1cnc2ccccc2c1 | 2 | –
16 | Cn1nc(-c2ccc(N=[N+]=[N-])cc2)nc1-c1cccc(CN2CC=CC2)c1 | 0.4 | Ki (Adenosine receptor A1): 7.3 µM
17 | COc1cccc(-c2n[nH]c(Cc3cccc(Br)c3)n2)c1 | 0.01 | Ki (Adenosine receptor A1): 0.1 µM; Activity [4]: 1.9 10e-6·s cm-1; Ki (Adenosine receptor A2a [5]): 0.04 µM

Row | Compound | Ki (Adenosine receptor A2a [2]) [µM] | further results
18 | COc1cccc(-c2n[nH]c(Cc3ccc4ccccc4c3)n2)c1 | 0.1 | Ki (Adenosine receptor A1): 2.5 µM; Activity [6]: 0.3 10e-6·s cm-1; Ki (Adenosine receptor A2a [5]): 0.4 µM
19 | COc1cccc(-c2n[nH]c(Cc3cccc(F)c3F)n2)c1 | 0.02 | Ki (Adenosine receptor A1): 0.9 µM; Activity [4]: 3.8 10e-6·s cm-1; Ki (Adenosine receptor A2a [5]): 0.04 µM
20 | COc1cccc(-c2nnc(-c3ccc(Cl)c(Cl)c3)[nH]2)c1 | 0.7 | Ki (Adenosine receptor A1): 6.1 µM
21 | COc1cccc(-c2n[nH]c(Cc3ccc(Cl)c(Cl)c3)n2)c1 | 0.04 | Ki (Adenosine receptor A1): 1.9 µM
22 | S/C(Cc1ccccc1)=N\N=C\c1ccccc1 | > 5.2 | –
23 | COc1cccc(-c2nnc(Cc3ccc(F)c(F)c3)[nH]2)c1 | 0.07 | –
24 | S/C(Cc1ccccc1)=N\N=C\c1ccccn1 | 0.1 | –
25 | Clc1ccc(Cc2n[nH]c(-c3ccc4c(c3)OCO4)n2)cc1Cl | 0.1 | –
26 | COc1cc(/C=N/N=C(\S)Cc2ccccc2)c(O)c(OC)c1 | 4.2 | –
27 | COc1cccc(-c2n[nH]c(CCc3ccc(Cl)c(Cl)c3)n2)c1 | 1 | Ki (Adenosine receptor A1): 1.8 µM
28 | S/C(Cc1ccccc1)=N\N=C\c1ccc2ccccc2n1 | 1.2 | –
29 | COc1ccc(O)c(/C=N/N=C(\S)Cc2ccccc2)c1 | 0.02 | pKa [1]: 6.6
30 | COc1ccc(O)c(/C=N/NC(=O)Cc2ccccc2)c1 | – | pKa [1]: 2.9
31 | COc1cccc(-c2n[nH]c(CC3CCCCC3)n2)c1 | 0.7 | –
32 | c1cc(CN2CCCC2)cc(-c2n[nH]c(-c3ccc4c(c3)OCCO4)n2)c1 | 1 | Ki (Adenosine receptor A1): 7.6 µM
33 | Oc1ccccc1-c1n[nH]c(-c2ccccc2)n1 | 0.7 | –
34 | COc1cccc(O)c1/C=N/N=C(\S)Cc1ccccc1 | > 5.2 | –
